Assay results as given in publication PMC6214802 (Molecular microbiology, 2018).
Read-outs that look alike come from different tables or passages of the source.

Assays:
[1] = target: V. cholerae Aer2 PAS2 [165–282] peptide (V. cholerae O1 JBK 70); assay: SEC
[2] = target: V. cholerae Aer2 PAS2 [165–282] peptide (V. cholerae O1 JBK 70); assay: SEC; remark: listed apart in the source
[3] = target: V. cholerae Aer2 PAS1 [1–164] peptide (V. cholerae O1 JBK 70); assay: SEC
[4] = target: V. cholerae Aer2 PAS 1–2 [1–282] peptide (V. cholerae O1 JBK 70); assay: SEC
[5] = test system: PAS1 [38–157] mutant peptides; assay: Gas binding to purified PAS1 [38–157] mutant peptides; parameters: species or system Vibrio cholerae
[6] = test system: VcAer2/BT3388 cells; assay: Behavioral assay; format: cell-based, E. coli; details: full-length VcAer2; 200 µM or 1 mM IPTG; with or without 25 µg ml^−1 ALA
How it was run: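 Full-length receptor expressed in chemoreceptorless E. coli BT3388 grown at 30 °C in tryptone broth with 0.5 µg ml−1 thiamine (± 25 µg ml−1 ALA). Induced at OD600 0.2–0.25 for 2 h with 200 µM or 1 mM IPTG. Gas perfusion chamber toggled between air (20.9% O2) and N2. For CO, 30 s N2 then 10 s CO (>99%). Percent tumbling scored for all motile cells per field at 800×. Repeated ≥2 times on ≥2 occasions.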

[7] = target: VcAer2 PAS1 [38–157]; assay: O2 and CO titrations of purified PAS1 peptide; format: binding, Vibrio cholerae; details: read-out: Kd(CO); PAS1 [38–157] peptide
How it was run: (§1)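 PAS1 [38–157] or PAS2 [165–282] peptides came from E. coli BT3388 grown in LB Lennox with 0.5 µg ml−1 thiamine and 25 µg ml−1 ALA, induced with 600 µM IPTG and Ni-NTA purified. Heme-bound protein was quantified by pyridine hemochrome assay to standardize PAS-heme concentration. Kd(O2) and Kd(CO) were estimated by linear interpolation between unliganded Fe2+ and Fe2+-O2 or Fe2+-CO spectra. Averaged over 2–8 experiments, rounded to whole numbers.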

[8] = test system: PaAer2/BT3388 cells; details: PaAer2 in E. coli; ref Watts et al., 2011; cited from earlier work
[9] = test system: PAS2 [165–282] W276 mutant peptides; assay: Gas binding to purified PAS2 [165–282] W276 mutant peptides; parameters: species or system Vibrio cholerae; details: PAS2 peptides containing W276C, L and V
[10] = target: VcAer2 PAS2 [165–282]; assay: O2 and CO titrations of purified PAS2 peptide; format: binding, Vibrio cholerae; details: read-out: Kd(CO); PAS2 [165–282] peptide
How it was run: as §1

[11] = target: VcAer2 [165–678]; assay: O2 and CO titrations of purified VcAer2 [165–678]; format: binding, Vibrio cholerae; details: read-out: Kd(CO)
How it was run: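 Truncated receptor was expressed in E. coli BT3388 in LB Lennox with 0.5 µg ml−1 thiamine and 25 µg ml−1 ALA, induced with 600 µM IPTG, then Ni-NTA purified. Heme content was assessed on 5 µM purified protein. Kd(O2) and Kd(CO) came from linear interpolation between unliganded Fe2+ and liganded (Fe2+-O2, Fe2+-CO) absorption spectra. Averaged over 2–8 experiments and rounded to whole numbers.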

[12] = target: PaPAS (Pseudomonas aeruginosa Aer2 PAS domain); details: read-out: Kd(CO), ref Garcia et al., 2017; cited from earlier work
[13] = target: V. cholerae Aer2 PAS1 [38–157] peptide (V. cholerae O1 JBK 70); assay: SEC
[14] = target: V. cholerae Aer2 PAS1 [38–157] peptide (V. cholerae O1 JBK 70); assay: SEC; remark: listed apart in the source

Work on “V. cholerae Aer2 PAS2 [165–282] peptide (domain or fragment)” yielded a stoichiometry N [1] of 2 and a stoichiometry N [2] of 2.
Work on “V. cholerae Aer2 PAS1 [1–164] peptide (domain or fragment)” yielded a stoichiometry N [3] of 2.
Compound “V. cholerae Aer2 PAS 1–2 [1–282] peptide (domain or fragment)” has a stoichiometry N [4] of 2.
With `[C-]#[O+]` [CO, carbon monoxide] the “CO binding affinity relative to WT” value ([5]; PAS1-W151C, F, G, P, S, T and V) was “WT affinities”, the “CO binding affinity relative to WT” value ([5]; PAS1-W151L) was “WT affinities” and the “CO binding affinity relative to WT” value ([5]; PAS1-Y119L) was “WT O2 and CO affinities”. For the same compound, the CO binding ([5]; PAS1-Y119L/W151L) was “bound heme and CO”, the “behavioral response to gas” value [6] was “did not respond” and the Kd [7] was 7 µM. The “cells tumbling in the presence of gas” value [8] was ~ 98%, the CO binding [9] was “bound CO” and the Kd [10] was 5 µM. For the same compound, the Kd [11] was 2000 nM and the Kd [12] was 2000 nM.
For “V. cholerae Aer2 PAS1 [38–157] peptide (domain or fragment)”, the stoichiometry N [13] was 2 and the stoichiometry N [14] was 2.
